≈ marks a conversion by molar mass, not a printed value.
What was measured:
[1] = Protein binding in human plasma at 10 uM after 6 hrs by LC-MS/MS method; type: ADME, cell-free; details: read-out: PPB (converted)
[2] = Intrinsic clearance in human liver microsomes at 1 uM after 5 to 40 mins by LC-MS/MS method; type: ADME; details: read-out: CLH
[3] = Protein binding in rat plasma at 10 uM after 6 hrs by LC-MS/MS method; type: ADME, cell-free; details: read-out: PPB (converted)
[4] = Propionaldehyde reactivity assessed as half life of the compound at pH 7.4 by LC-UV method; type: physicochemical
[5] = Apparent permeability across basolateral to apical side in human Caco2 cells at 10 uM after 1 hr by LC-MS method; details: Caco-2
[6] = Intrinsic clearance in human hepatocytes assessed per 10^6 cells at 1 uM after 10 to 90 mins by LC-MS/MS method; type: ADME, cell-based, Hepatocyte
[7] = Intrinsic clearance in dog hepatocytes assessed per 10^6 cells at 1 uM after 10 to 90 mins by LC-MS/MS method; type: ADME, cell-based, Canis lupus familiaris, Hepatocyte
[8] = Clearance in Han Wistar rat at 1 mg/kg, iv and 3 mg/kg, po; type: ADME, organism-based; details: in vivo
Procedure, shortened: (§1)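 Han Wistar rat PK with 1 mg/kg iv and 3 mg/kg po doses, both in pH3 buffer. Clearance is given in ml/min/kg, Vss in L/kg and t1/2 in h.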

[9] = Volume of distribution at steady state in Han Wistar rat at 1 mg/kg, iv and 3 mg/kg, po; type: ADME, organism-based; details: in vivo, read-out: Vdss; procedure, shortened: as §1
[10] = Half life in Han Wistar rat at 1 mg/kg, iv and 3 mg/kg, po; type: ADME, organism-based; details: in vivo; procedure, shortened: as §1
[11] = Volume of distribution at steady state in Beagle dog at 1 mg/kg, iv and 2 mg/kg, po; type: ADME, organism-based, Canis lupus familiaris; details: in vivo, read-out: Vdss
[12] = Half life in Beagle dog at 1 mg/kg, iv and 2 mg/kg, po; type: ADME, organism-based, Canis lupus familiaris; details: in vivo
[13] = target: Dipeptidyl peptidase 1 (Canis lupus familiaris, UniProt O97578); assay: Inhibition of dog DPP1 using Gly-Arg-AMC as substrate preincubated for 30 mins followed by substrate addition by fluorometric assay
Procedure, shortened: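 Recombinant dog DPP1 enzyme, run under the same conditions as the human isolated-enzyme assay in a piperazine-based buffer. Compound and enzyme pre-incubated 30 min at rt. Fluorescent dipeptide substrate Gly-Arg-AMC then added and fluorescence read. pIC50 obtained by curve fitting.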

[14] = Inhibition of rabbit DPP1 expressed in CHO cells using Gly-Arg-AMC as substrate preincubated for 30 mins followed by substrate addition by fluorometric assay; type: cell-based, Oryctolagus cuniculus
[15] = target: Procathepsin L (Homo sapiens, UniProt P07711); assay: Inhibition of human recombinant cathepsin L
[16] = target: Cathepsin B (Homo sapiens, UniProt P07858); assay: Inhibition of human recombinant cathepsin B
[17] = target: T1, Cathepsin E (Homo sapiens, UniProt P14091); assay: Inhibition of human recombinant cathepsin E
T1 sequence (P14091 whole entry): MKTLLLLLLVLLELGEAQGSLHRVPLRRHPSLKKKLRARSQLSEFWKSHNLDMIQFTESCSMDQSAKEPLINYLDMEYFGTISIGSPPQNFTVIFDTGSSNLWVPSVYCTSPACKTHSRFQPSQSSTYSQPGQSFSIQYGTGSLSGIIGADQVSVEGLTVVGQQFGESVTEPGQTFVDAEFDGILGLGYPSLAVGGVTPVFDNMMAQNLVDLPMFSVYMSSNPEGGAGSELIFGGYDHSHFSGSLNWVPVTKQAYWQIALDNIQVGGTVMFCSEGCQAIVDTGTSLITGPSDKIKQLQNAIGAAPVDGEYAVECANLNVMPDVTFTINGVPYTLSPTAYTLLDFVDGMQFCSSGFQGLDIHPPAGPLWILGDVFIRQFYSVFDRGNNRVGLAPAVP

[18] = target: Cathepsin Z (Homo sapiens, UniProt Q9UBR2); assay: Inhibition of human recombinant cathepsin Z
[19] = test system: Rattus norvegicus; assay: In vivo inhibition of DPP1 in po dosed naive rat assessed as inactivation of neutrophil elastase in bone marrow cell lysates administered as bid for 8 days; type: functional, organism-based
[20] = test system: Rattus norvegicus; assay: In vivo inhibition of DPP1 in po dosed naive rat assessed as inactivation of proteinase 3 in bone marrow cell lysates administered as bid for 8 days; type: functional, organism-based
[21] = Intrinsic clearance in human liver microsomes at 1 uM after 5 to 30 mins by LC-MS/MS method; type: ADME; details: read-out: CLH
Procedure, shortened: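 Human liver microsome stability, with intrinsic clearance given in µL/min/mg.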

[22] = Intrinsic clearance in human hepatocytes at 1 uM after 5 to 120 mins by LC-MS/MS method; type: ADME, cell-based, Hepatocyte
Procedure, shortened: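 Intrinsic clearance in human hepatocytes, given in µL/min/10^6 cells.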

[23] = Apparent permeability across apical to basolateral side in human Caco2 cells at 10 uM after 2 hrs by LC-MS/MS method; type: ADME, cell-based; details: Caco-2
Procedure, shortened: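 Caco-2 bidirectional permeability run as P_app, given in cm/s x 10^-6.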

[24] = Clearance in Sprague-Dawley rat at 1 mg/kg, iv or 3 mg/kg, po; type: ADME, organism-based; details: in vivo
[25] = Half life in Sprague-Dawley rat at 1 mg/kg, iv or 3 mg/kg, po; type: ADME, organism-based; details: in vivo
[26] = Oral bioavailability in Sprague-Dawley rat at 3 mg/kg; type: ADME, organism-based; details: in vivo
[27] = physchem; details: phosphate buffered saline, pH 7.4

Cathepsin Z, sequence (Q9UBR2 whole entry): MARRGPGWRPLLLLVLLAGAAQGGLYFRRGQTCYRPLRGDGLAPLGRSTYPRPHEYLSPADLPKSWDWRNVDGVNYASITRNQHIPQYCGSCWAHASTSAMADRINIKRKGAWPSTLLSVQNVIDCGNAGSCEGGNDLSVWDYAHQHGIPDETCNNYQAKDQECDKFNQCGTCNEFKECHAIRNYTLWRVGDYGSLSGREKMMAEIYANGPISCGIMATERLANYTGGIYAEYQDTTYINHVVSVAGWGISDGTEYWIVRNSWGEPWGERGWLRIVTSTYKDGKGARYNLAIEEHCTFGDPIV
Dipeptidyl peptidase 1, sequence (O97578 1-109 limits assumed): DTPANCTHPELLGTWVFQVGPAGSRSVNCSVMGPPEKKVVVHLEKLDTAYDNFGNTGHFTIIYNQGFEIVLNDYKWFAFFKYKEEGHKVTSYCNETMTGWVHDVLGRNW
Dipeptidyl peptidase 1, sequence (O97578 200-366 limits assumed): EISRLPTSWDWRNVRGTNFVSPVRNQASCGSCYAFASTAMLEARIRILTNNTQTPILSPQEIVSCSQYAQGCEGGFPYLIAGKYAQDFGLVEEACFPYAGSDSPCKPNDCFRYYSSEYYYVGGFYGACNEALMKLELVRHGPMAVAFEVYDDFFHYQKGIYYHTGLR
Dipeptidyl peptidase 1, sequence (O97578 367-435 limits assumed): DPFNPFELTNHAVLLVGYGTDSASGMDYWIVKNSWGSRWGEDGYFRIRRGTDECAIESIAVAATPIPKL
Procathepsin L, sequence (P07711 whole entry): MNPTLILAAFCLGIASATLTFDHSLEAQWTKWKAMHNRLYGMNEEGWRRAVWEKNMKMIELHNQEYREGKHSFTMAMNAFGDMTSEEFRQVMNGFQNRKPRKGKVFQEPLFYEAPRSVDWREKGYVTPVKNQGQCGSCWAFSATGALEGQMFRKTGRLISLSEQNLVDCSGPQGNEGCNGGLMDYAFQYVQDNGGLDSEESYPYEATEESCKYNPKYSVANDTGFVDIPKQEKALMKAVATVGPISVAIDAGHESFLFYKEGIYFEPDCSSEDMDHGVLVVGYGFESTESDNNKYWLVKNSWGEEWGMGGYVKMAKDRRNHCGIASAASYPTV

fraction unbound at 6 h, 10 µM [1]: 0.13
microsomal CLint at 1 µM [2]: < 14 µL/min/mg
fraction unbound at 6 h, 10 µM [3]: 0.06
half-life [4]: > 50 h
Papp B→A at 1 h, 10 µM [5]: 58 ×10⁻⁶ cm/s
intrinsic clearance (CLint) [6]: < 3.5 µL/min/10^6 cells
CLH [7]: < 3.5 µL/min/10^6 cells
clearance [8]: 7 mL/min/kg
Vd [9]: 2.5 L/kg
half-life [10]: 5 h
Vd [11]: 11 L/kg
half-life [12]: 18 h
IC50 [13]: 0.0158 µM
pIC50 [14]: 7.8
IC50 [15]: > 20 µM
IC50 [16]: > 20 µM
IC50 [17]: > 20 µM
IC50 [18]: > 20 µM
microsomal CLint at 1 µM [21]: < 3 µL/min/mg
CLH [22]: < 1 µL/min/1e6 cells
Papp A→B at 2 h, 10 µM [23]: 4 ×10⁻⁶ cm/s
clearance [24]: 1 mL/min/kg
half-life [25]: 7 h
bioavailability [26]: 30%
solubility kinetic at 2 h [27]: 180 µM (≈ 75.7 µg/mL)
Compound: Cn1c(=O)oc2ccc(-c3ccc(C[C@@H](C#N)NC(=O)[C@@H]4CNCCCO4)cc3)cc21 [BRENSOCATIB]
inhibition [19]: Dose-dependent effect
inhibition [20]: Dose-dependent effect
